The record followed here is the array DNA melting data of Ke et al. (doi:10.1101/2024.01.08.574731).

A short description of data set [1]: melting temperature; fluorescence melt of hairpins on a sequencing array, two-state fit, raised by 9.35 °C to match UV melts. Particulars: sodium 0.088 M. Put shortly:
(§1)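 Hairpins were imaged by Cy3 fluorescence on a sequenced MiSeq flow cell with annealed Cy3 and quencher oligos, in 50 mM Na-HEPES pH 8.0, 25 mM NaCl, in 2.5 °C steps up to 60 °C. Bootstrapped two-state fits of normalised signals gave melting temperature and folding enthalpy. Four replicates were combined by inverse variance, and fitted temperatures were raised by 9.35 °C to match UV melts.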

Data set [2] is described as follows: folding enthalpy; higher = less favourable; fluorescence melt of hairpins on a sequencing array, two-state fit. Particulars: sodium 0.088 M. The procedure, abridged: as §1

GATCGGGTGGCCGATC ((((((....)))))): in data set [1], the Tm came out at 57 °C. In addition, the folding enthalpy in data set [2] was -40.4 kcal/mol.
Take GATCGATCCGTCGATC ((((((....)))))): the Tm in data set [1] is 53.6 °C. The folding enthalpy in data set [2] was -44.8 kcal/mol.
Regarding GCTTGCGAAAGCAAGAGC ((((((....)))..))), the Tm in data set [1] was found to be 56.3 °C. Also, in data set [2], the folding enthalpy was -12.3 kcal/mol.
For GGGATCGGAAACGACCCC (((.(((....))).))), in that order: 52.4 °C and -37.5 kcal/mol.
GCAGTGGGAAACCACTAC (.(((((....))))).): the Tm in data set [1] turned out to be 41.1 °C. For the same sequence, the folding enthalpy in data set [2] was -12.9 kcal/mol.
Turning to CGACTGAAAAGTCG (((((....))))), the Tm in data set [1] was found to be 58.5 °C. The folding enthalpy in data set [2] is -26.5 kcal/mol.
CGCGGAAGATCCGCG ((((((...)))))): the Tm in data set [1] amounted to 69.1 °C. Besides, in data set [2], the folding enthalpy is -26.5 kcal/mol.
For GGTTATGGAAACATGACC (((.(((....))).))), in data set [1], the Tm is 45.4 °C. In addition, the folding enthalpy in data set [2] was -33.2 kcal/mol.
Take GAAGACGAAAGTCCCTTC ((((((....)))..))): in data set [1], the Tm came out at 30.8 °C. For the same sequence, in data set [2], the folding enthalpy was -13.8 kcal/mol.
Turning to GGTGTACCGAAAGGTACC (((..(((....)))))), the Tm in data set [1] was found to be 44.7 °C. For the same sequence, in data set [2], the folding enthalpy is -9.75 kcal/mol.
Regarding GGGCAACGAAAGTTCCCC (((.(((....))).))), in data set [1], the Tm amounted to 47.2 °C. In addition, in data set [2], the folding enthalpy was -20.2 kcal/mol.
Take GCTCAGCGAAAGCGGGGC ((.(.((....)).).)): the Tm in data set [1] amounted to 59.9 °C. For the same sequence, the folding enthalpy in data set [2] is -25.5 kcal/mol.
Turning to GACCCCGAAAGGGTGGTC ((((((....)))..))), in data set [1], the Tm was 49.4 °C. Further, the folding enthalpy in data set [2] was -16.5 kcal/mol.
In the case of GGATCTGGAAACGGATTC (.(((.(....).))).), in data set [1], the Tm turned out to be 31.5 °C. Further, the folding enthalpy in data set [2] is -28.5 kcal/mol.
For GCTTACGAAAGTAGAAGC ((((((....)))..))), in that order: 38.2 °C and -24.3 kcal/mol.
The matching figures for GACGTCCGAAAGGATGTC (((.(((....))).))): 60.1 °C and -42.9 kcal/mol.
Regarding GCCCGGCGAAAGCCCTGC ((..(((....)))..)), the Tm in data set [1] was 30.7 °C. In addition, in data set [2], the folding enthalpy was -8.41 kcal/mol.
As for GCAGGTCGAAAGACTGC (((.(((....)))))), the Tm in data set [1] is 55.9 °C. In data set [2], the folding enthalpy was -29.8 kcal/mol.
As to GGATACGAAAGTAACTCC ((((((....)))..))), the Tm in data set [1] was 30.6 °C. For the same sequence, the folding enthalpy in data set [2] was -16 kcal/mol.
The matching figures for GAAATGGGAAACCGTTTC ((((.((....)).)))): 43.6 °C and -33.4 kcal/mol.
The matching figures for GCGATGCGAAAGCCACGC (((..((....))..))): 52.1 °C and -21.1 kcal/mol.
Take GCTCTCCGAAAGGAAGC (((.(((....)))))): in data set [1], the Tm came to 47.8 °C. Moreover, in data set [2], the folding enthalpy was -25.8 kcal/mol.
Take GCTGTTGGAAACAATAGC (((.(((....))).))): in data set [1], the Tm worked out at 47.9 °C. Also, in data set [2], the folding enthalpy was -31.9 kcal/mol.
Turning to GCCTTTCCGAAAGGAGGC (((..(((....)))))), the Tm in data set [1] amounted to 44.6 °C. Further, the folding enthalpy in data set [2] is -19.9 kcal/mol.
For GGTAGCGAAAGCTGGACC ((((((....)))..))), in that order: 37.4 °C and -12.6 kcal/mol.
On to GCCCATACGAAAGTAGGC (((..(((....)))))), for which, in data set [1], the Tm is 41.5 °C. The folding enthalpy in data set [2] was -20.8 kcal/mol.
Consider GTGGAATCGAAAGATCAC (((..(((....)))))), for which, in data set [1], the Tm is 33.9 °C. Also, in data set [2], the folding enthalpy is -19.2 kcal/mol.
Take GCCTCAGGAAACCGAGGC (((((.(....).))))): in data set [1], the Tm amounted to 53.5 °C. Also, the folding enthalpy in data set [2] was -45.1 kcal/mol.
For GCTCACGAAAGTGTCAGC ((((((....)))..))), the Tm in data set [1] worked out at 37.4 °C. Moreover, in data set [2], the folding enthalpy was -17.4 kcal/mol.
For GCTGGGTCGAAAGACAGC (((..(((....)))))), the Tm in data set [1] amounted to 46 °C. Further, the folding enthalpy in data set [2] is -19.9 kcal/mol.
Take GCTTTACGAAAGTAGAGC (((.(((....))).))): the Tm in data set [1] turned out to be 49.4 °C. Further, the folding enthalpy in data set [2] is -38.9 kcal/mol.
For GCAGAACGAAAGTTGTGC (((.(((....))).))), in that order: 55.4 °C and -32.1 kcal/mol.
Regarding CGACGCGGAAACGCCTCG (((.(((....))).))), the Tm in data set [1] is 41.5 °C. Also, the folding enthalpy in data set [2] is -23.9 kcal/mol.
In the case of GACTCCGAAAGGACCGTC ((((((....)))..))), the Tm in data set [1] was 29.7 °C. Also, in data set [2], the folding enthalpy is -13.8 kcal/mol.
For GATCAATCGTTTGATC ((((((....)))))), in that order: 45.7 °C and -33.8 kcal/mol.
The matching figures for GTGTGGCGAAAGCCCCAC (((.(((....))).))): 51.3 °C and -23.5 kcal/mol.
With CGCGGACGGATCCGCG ((((((....)))))), the Tm in data set [1] stood at 68.7 °C. The folding enthalpy in data set [2] is -28.8 kcal/mol.
Consider GCGAAAGCGAAAGCTCGC (((..(((....)))))), for which the Tm in data set [1] turned out to be 56.3 °C. Besides, the folding enthalpy in data set [2] was -24.2 kcal/mol.
For GCCCTAGGAAACCAGGGC (((((.(....).))))), in that order: 52.5 °C and -47 kcal/mol.
GTGTGCGGAAACGCATAC ((.((((....)))).)): the Tm in data set [1] came out at 54.6 °C. For the same sequence, the folding enthalpy in data set [2] is -37 kcal/mol.
Take GGCGGGGCGAAAGCCGCC (((..(((....)))))): the Tm in data set [1] turned out to be 68.6 °C. Further, in data set [2], the folding enthalpy was -19.9 kcal/mol.
Regarding CGGCCGGAAACGGCTCCG ((((((....)))..))), in data set [1], the Tm amounted to 33.7 °C. In addition, the folding enthalpy in data set [2] was -8.35 kcal/mol.
For the sequence GATCGGACACCGATC ((((((...)))))), the Tm in data set [1] was found to be 57.1 °C. Moreover, the folding enthalpy in data set [2] was -33.4 kcal/mol.
Consider GGACACGCGAAAGCGTCC (((..(((....)))))), for which the Tm in data set [1] came to 42.1 °C. Further, in data set [2], the folding enthalpy was -9.09 kcal/mol.
As to GCCGGGCGAAAGCCAAGC ((..(((....)))..)), the Tm in data set [1] came out at 46.8 °C. Besides, the folding enthalpy in data set [2] is -14.5 kcal/mol.
As for GCTGCTGGAAACGGCAGC (((((.(....).))))), the Tm in data set [1] is 63.1 °C. Besides, the folding enthalpy in data set [2] was -44.6 kcal/mol.
The matching figures for GATCCCCTTCGGGATC ((((((....)))))): 58.7 °C and -39.9 kcal/mol.
Consider GCGGTCGAAAGACAACGC ((((((....)))..))), for which the Tm in data set [1] came to 56.6 °C. Moreover, the folding enthalpy in data set [2] is -27.7 kcal/mol.
Turning to GAAGCTGGAAACAACTTC ((((.((....)).)))), in data set [1], the Tm was found to be 34.9 °C. Also, the folding enthalpy in data set [2] is -24.2 kcal/mol.
Take CGGTTACGGAAACGTCCG (((..(((....)))))): the Tm in data set [1] turned out to be 36.1 °C. Besides, the folding enthalpy in data set [2] is -23.3 kcal/mol.
As for GATCCTAGCTAGGATC ((((((....)))))), the Tm in data set [1] is 54.1 °C. Also, the folding enthalpy in data set [2] is -56.9 kcal/mol.
With GCGAGGCGAAAGCGTGGC ((.(.((....)).).)), the Tm in data set [1] was 48.9 °C. Also, the folding enthalpy in data set [2] is -15.2 kcal/mol.
GGCCCGTCGAAAGACGCC (((..(((....)))))): in data set [1], the Tm was determined as 37 °C. The folding enthalpy in data set [2] is -8.97 kcal/mol.
Consider GGGTCCGAAAGGAAGCCC ((((((....)))..))), for which, in data set [1], the Tm came to 46.9 °C. Moreover, the folding enthalpy in data set [2] was -18.8 kcal/mol.
Take GGCAAACCGAAAGGTGCC (((..(((....)))))): in data set [1], the Tm was 56 °C. For the same sequence, the folding enthalpy in data set [2] was -39.1 kcal/mol.
GGTGTCGAAAGACGCACC ((((((....)))..))): the Tm in data set [1] turned out to be 42.4 °C. The folding enthalpy in data set [2] is -13.6 kcal/mol.
Turning to GAGCAACGAAAGTTCCTC (((.(((....))).))), the Tm in data set [1] was 32.3 °C. In data set [2], the folding enthalpy was -13.6 kcal/mol.
For GGTGAAGAAATTCACC ((((((....)))))), in that order: 52.6 °C and -32.5 kcal/mol.
With GCTGCCGCGAAAGCGAGC (((..(((....)))))), the Tm in data set [1] was found to be 57.6 °C. Also, in data set [2], the folding enthalpy is -9.35 kcal/mol.
As to CACATGAAAATGTG (((((....))))), in data set [1], the Tm turned out to be 47.9 °C. For the same sequence, the folding enthalpy in data set [2] was -27.3 kcal/mol.
Take GGAATTGGAAACAACTCC (((.(((....))).))): in data set [1], the Tm amounted to 30.3 °C. Also, the folding enthalpy in data set [2] was -22.2 kcal/mol.
As to GCTCTGCGAAAGCCGGGC ((.(.((....)).).)), the Tm in data set [1] was 41.7 °C. For the same sequence, the folding enthalpy in data set [2] was -20.1 kcal/mol.
GTCTGCGAAAGCAAGAC ((((((....))).))): the Tm in data set [1] turned out to be 60.5 °C. Besides, the folding enthalpy in data set [2] was -26.3 kcal/mol.
In the case of GAGGTAGGAAACCACCTC (((((.(....).))))), the Tm in data set [1] turned out to be 42.2 °C. For the same sequence, the folding enthalpy in data set [2] was -31 kcal/mol.
Consider GTGCACGAAAGTGGACAC ((((((....)))..))), for which the Tm in data set [1] turned out to be 52.6 °C. Moreover, the folding enthalpy in data set [2] is -15.2 kcal/mol.
As for GGGGCCGAAAGGCGACCC ((((((....)))..))), the Tm in data set [1] turned out to be 55.9 °C. The folding enthalpy in data set [2] is -15.9 kcal/mol.
The matching figures for GCCTCTCGAAAGAGGGC (((.(((....)))))): 54.4 °C and -30.6 kcal/mol.
On to GCCATCCGAAAGGAGGGC (((.(((....))).))), for which the Tm in data set [1] came out at 67.2 °C. Further, the folding enthalpy in data set [2] was -44 kcal/mol.
The matching figures for GCCGCTACGAAAGTAGGC (((..(((....)))))): 51 °C and -18 kcal/mol.
Turning to GTGATGGGAAACCGTCAC ((((.((....)).)))), in data set [1], the Tm came out at 52.9 °C. Besides, in data set [2], the folding enthalpy is -50.2 kcal/mol.
Turning to GCGGCATCCCGC ((((....)))), in data set [1], the Tm came to 56.4 °C. Besides, in data set [2], the folding enthalpy was -20.7 kcal/mol.
As to GTCGTGGGAAACCGCGAC ((((.((....)).)))), in data set [1], the Tm is 60.8 °C. In addition, the folding enthalpy in data set [2] was -48.7 kcal/mol.
In the case of GCCATGGCGAAAGCCGGC (((..(((....)))))), the Tm in data set [1] is 62 °C. In data set [2], the folding enthalpy was -16.2 kcal/mol.
